Values after ≈ are worked out from the molar mass of the structure shown. Active and inactive are the calls of the source. No cut-off for these calls is given here.
Tests used:
[1] = Toxicity in rat assessed as change in notch related goblet cell metaplasia in the duodenum at 100 mg/kg, po administered for 2 week; assay type: organism-based; settings: in vivo, 336 h, time 2 weeks
[2] = Reduction in amyloid beta (1 to 42) secretion in brain in Harlan Sprague-Dawley rat at 10 mg/kg, po measured after 3 hrs relative to control; assay type: functional
Method in brief: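 Sprague–Dawley rats dosed 10 mg/kg po; brain Aβ1-42 measured 3 h postdose; n = 5.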

[3] = target: T1, Cytochrome P450 2B6 (Homo sapiens, UniProt P20813); assay: Inhibition of CYP2B6 in human liver microsomes; assay type: ADME
T1 sequence (P20813 whole entry): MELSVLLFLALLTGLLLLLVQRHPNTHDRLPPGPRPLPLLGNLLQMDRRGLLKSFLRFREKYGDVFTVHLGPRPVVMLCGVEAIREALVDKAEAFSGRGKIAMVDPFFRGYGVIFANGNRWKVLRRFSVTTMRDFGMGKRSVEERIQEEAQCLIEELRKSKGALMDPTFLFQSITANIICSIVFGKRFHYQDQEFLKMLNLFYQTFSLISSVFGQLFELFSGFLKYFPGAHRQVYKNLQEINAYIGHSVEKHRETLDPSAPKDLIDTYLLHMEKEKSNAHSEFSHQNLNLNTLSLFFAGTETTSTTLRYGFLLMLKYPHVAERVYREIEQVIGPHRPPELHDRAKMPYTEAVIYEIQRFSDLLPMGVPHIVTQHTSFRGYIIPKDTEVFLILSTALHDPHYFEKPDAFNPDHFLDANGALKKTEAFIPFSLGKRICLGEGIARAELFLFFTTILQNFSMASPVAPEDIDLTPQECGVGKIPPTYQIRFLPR

[4] = target: T2, Cytochrome P450 3A4 (Homo sapiens, UniProt P08684); assay: Time dependent inhibition of CYP3A4 in human liver microsomes assessed as inhibition constant; assay type: ADME
[5] = Toxicity in rat assessed as change in bilirubin secretion at 10 to 100 mg/kg, po administered for 2 week; assay type: organism-based; settings: in vivo, 336 h, dose 10-100 mg/kg, time 2 weeks
[6] = AUC in Beagle dog at 300 mg/kg, po measured up to 24 hrs by LC-MS/MS analysis; assay type: ADME, organism-based, Canis lupus familiaris; parameters: route oral, dose 300 mg/kg, time >=24; settings: in vivo
Method in brief: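 Dogs given an acute single oral dose of 300 mg/kg; plasma Cmax and AUC measured alongside bilirubin and other clinical pathology assessments.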

[7] = Induction of CYP3A4 mRNA expression in human hepatocytes at 1 uM relative to control; assay type: ADME, cell-based, Hepatocyte
[8] = Efflux ratio of permeability in human Caco2 cells; assay type: ADME, cell-based; settings: caco-2
[9] = Inhibition of total amyloid beta secretion in human H4 cells overexpressing APP at 50 uM; assay type: cell-based
[10] = Toxicity in rat assessed as change in gamma-secretase modulator function at 100 mg/kg, po administered for 2 week; assay type: organism-based; settings: in vivo, 336 h, time 2 weeks
[11] = Ratio of drug level in brain to plasma in Harlan Sprague-Dawley rat at 10 mg/kg, po measured after 5 hrs; assay type: ADME, organism-based; settings: read-out: BPR
[12] = Oral bioavailability in Beagle dog at 1 mg/kg dosed as nano suspension measured up to 24 hrs by LC-MS/MS analysis; assay type: ADME, organism-based, Canis lupus familiaris; settings: in vivo
Method in brief: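 Oral dosing as a nanosuspension in Sprague–Dawley rat, male Beagle dog and male cynomolgus monkey; dogs pretreated with pentagastrin.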

[13] = Inhibition of amyloid beta (1 to 40) secretion in human H4 cells overexpressing APP incubated for overnight by HTRF analysis; assay type: functional, cell-based
[14] = test system: H4; assay: Inhibition of amyloid beta (1 to 42) secretion in human H4 cells overexpressing APP incubated for 24 hrs by MALDI-TOF mass spectrometric analysis; assay type: functional, cell-based
[15] = target: T2, Cytochrome P450 3A4; assay: Inhibition of CYP3A4 in human liver microsomes measured after 30 mins; assay type: ADME
[16] = test system: H4; assay: Inhibition of amyloid beta (1 to 40) secretion in human H4 cells overexpressing APP incubated for 24 hrs by MALDI-TOF mass spectrometric analysis; assay type: functional, cell-based
[17] = target: Gamma-secretase (Homo sapiens) (UniProt Q96BI3+Q9NZ42+Q8WW43+P49768+Q92542+P49810); assay: Modulation of gamma-secretase in human H4 cells overexpressing APP incubated assessed as increase in amyloid beta (1 to 38) secretion for 24 hrs by MALDI-TOF mass spectrometric analysis; assay type: cell-based; settings: filed as modulator
Method in brief: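 H4-APPsw cells treated with compound; secreted Aβ species quantified by mass spectrometry; total Aβ1-x checked by ELISA up to 10 μM.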

[18] = Fraction unbound in human plasma measured after 24 hrs by LC-MS/MS analysis; assay type: ADME, cell-free
[19] = target: Cytochrome P450 2C19 (Homo sapiens, UniProt P33261); assay: Inhibition of CYP2C19 in human liver microsomes; assay type: ADME
[20] = Toxicity in Beagle dog assessed as changes in bilirubin level at 300 mg/kg, po; assay type: organism-based, Canis lupus familiaris; settings: in vivo
Method in brief: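 Dogs given a single acute oral dose of 300 mg/kg; bilirubin and other clinical pathology assessed; Cmax and AUC measured.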

[21] = Induction of necrosis in rat at 100 mg/kg, po administered for 2 week; assay type: organism-based; settings: in vivo, 336 h, time 2 weeks
Method in brief: (§1)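 Rats given oral doses of 10, 30 or 100 mg/kg daily for 2 weeks in a repeat-dose toxicity study.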

[22] = Plasma exposure (AUC) in rat at 3 mg/kg measured after 24 hrs
[23] = Half life in Beagle dog at 1 mg/kg, iv measured up to 24 hrs by LC-MS/MS analysis; assay type: ADME, organism-based, Canis lupus familiaris; settings: in vivo
Method in brief: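 Male Beagle dogs and male cynomolgus monkeys, 1 mg/kg by 5 min iv infusion in 9:1 PEG:EtOH, n=3.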

[24] = Plasma exposure (AUC) in rat at 10 mg/kg measured after 24 hrs
[25] = Aqueous solubility of the compound at pH 6.5; assay type: physicochemical; settings: buffer
[26] = Dissociation constant, pKa of compound; assay type: physicochemical
[27] = test system: Brain; assay: Antialzheimer activity in rat brain assessed as reduction in amyloid beta (1 to 42) AUC at 3 mg/kg measured after 24 hrs relative to control; assay type: functional; parameters: scale not given: the % may be the effect or the level left
Method in brief: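 Rats dosed orally; brain Aβ1-42 followed over 24 h, and the reduction in brain Aβ1-42 AUC integrated over 0–24 h was fitted to an indirect response PK/PD model.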

[28] = Toxicity in rat assessed as stress at 100 mg/kg, po administered for 2 week; assay type: organism-based; settings: in vivo, 336 h, time 2 weeks
[29] = Fraction unbound in cynomolgus monkey plasma measured after 24 hrs by LC-MS/MS analysis; assay type: ADME, cell-free, Macaca fascicularis
[30] = Hepatotoxicity in rat at 100 mg/kg, po administered for 2 week; assay type: toxicity, organism-based; settings: in vivo, 336 h, time 2 weeks; method in brief: as §1
[31] = Metabolic stability in Sprague-Dawley rat assessed as half life incubated for 24 hrs by LC-MS/MS analysis; assay type: ADME
[32] = Fraction unbound in mouse plasma measured after 24 hrs by LC-MS/MS analysis; assay type: ADME, cell-free

T2 sequence (P08684 whole entry): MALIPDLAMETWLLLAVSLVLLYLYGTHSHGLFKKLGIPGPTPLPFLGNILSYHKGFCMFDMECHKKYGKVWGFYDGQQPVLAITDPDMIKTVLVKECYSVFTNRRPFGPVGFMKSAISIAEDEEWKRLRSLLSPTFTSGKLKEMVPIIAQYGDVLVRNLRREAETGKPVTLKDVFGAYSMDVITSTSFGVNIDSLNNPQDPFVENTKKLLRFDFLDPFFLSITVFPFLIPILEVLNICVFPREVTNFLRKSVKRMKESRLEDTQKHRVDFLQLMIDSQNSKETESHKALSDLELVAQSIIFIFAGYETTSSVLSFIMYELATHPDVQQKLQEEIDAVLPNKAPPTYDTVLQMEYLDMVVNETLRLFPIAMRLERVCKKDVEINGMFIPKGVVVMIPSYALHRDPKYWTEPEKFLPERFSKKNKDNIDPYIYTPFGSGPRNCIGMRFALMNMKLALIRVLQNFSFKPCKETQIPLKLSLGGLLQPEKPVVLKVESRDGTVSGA
Cytochrome P450 2C19, sequence (P33261 whole entry): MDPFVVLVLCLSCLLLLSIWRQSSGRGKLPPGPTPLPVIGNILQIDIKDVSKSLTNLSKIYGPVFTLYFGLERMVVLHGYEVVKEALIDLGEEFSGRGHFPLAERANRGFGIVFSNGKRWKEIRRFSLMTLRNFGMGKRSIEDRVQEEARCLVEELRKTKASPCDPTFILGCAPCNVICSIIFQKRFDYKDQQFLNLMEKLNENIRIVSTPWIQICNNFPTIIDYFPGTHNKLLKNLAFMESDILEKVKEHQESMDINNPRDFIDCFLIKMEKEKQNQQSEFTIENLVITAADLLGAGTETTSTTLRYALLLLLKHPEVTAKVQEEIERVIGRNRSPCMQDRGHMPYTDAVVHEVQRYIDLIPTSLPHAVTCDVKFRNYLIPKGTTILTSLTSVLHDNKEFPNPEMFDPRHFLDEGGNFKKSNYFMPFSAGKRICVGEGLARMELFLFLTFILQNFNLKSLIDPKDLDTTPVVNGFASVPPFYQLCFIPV

SMILES: CNc1nc(Nc2ccc(-n3cnc(C)n3)c(OC)c2)nc2c1CC[C@H]2c1ccc(F)cc1
- Activity [1]: Non-Toxic
- inhibition in vivo at 10 mg/kg [2]: 41%
- IC50 [3]: > 40 µM
- Ki [4]: 83 µM
- Activity [5]: Non-Toxic
- AUC [6]: 180 µM·h
- Activity [7]: 16%
- Ratio [8]: 0.8
- inhibition at 50 µM [9]: 30%
- Activity [10]: Non-Toxic
- Kp at 5 h [11]: 0.23
- F [12]: 85%
- IC50 [13]: 0.025 µM
- inhibition [14]: Active
- IC50 [15]: 0.2 µM
- inhibition [16]: Active
- inhibition [17]: Active
- Fu [18]: 0.6%
- IC50 [19]: 8.3 µM
- Activity [20]: Non-Toxic
- Activity [21]: Non-Toxic
- AUC at 24 h [22]: 9.7 µM·h
- t1/2 [23]: 8.7 h
- AUC at 24 h [24]: 32 µM·h
- solubility [25]: 0.1 µg/mL (≈ 0.224 µM)
- pKa [26]: 2
- Activity [27]: 45%
- Activity [28]: Non-Toxic
- Fu [29]: 1.3%
- Activity [30]: Non-Toxic
- t1/2 [31]: 0.467 h
- Fu [32]: 0.7%
